≈ marks a conversion by molar mass, not a printed value.
Columns and labels:
[1] = test system: Mycobacterium tuberculosis; experiment: Antituberculosis activity against Mycobacterium tuberculosis MYC5165 harboring InhA mutant gene after 7 days by MTT assay; format: functional
Summary of the method: (§1)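 Colorimetric MTT microassay: serial 2-fold dilutions from DMSO stocks in Middlebrook 7H9 broth, bacterial suspension in 7H9 added. After 6 days, MTT (1 mg/mL) added; 1 day later solubilization buffer, OD 570 nm. MIC = lowest concentration inhibiting growth, untreated bacilli as growth control.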

[2] = test system: Mycobacterium tuberculosis; experiment: Antituberculosis activity against Mycobacterium tuberculosis 1400 harboring KatG mutant gene after 7 days by MTT assay; format: functional; summary of the method: as §1

Compound | MIC [1] [µM] | MIC [2] [µM]
CC(C)=CCOc1ccc(/C=C/C(=O)NNC(=O)c2ccncc2)cc1 | 27 (≈ 9.49 µg/mL) | 68 (≈ 23.9 µg/mL)
CC(C)=CCOc1ccc(/C=C/c2nnc3c4ccccc4cnn23)cc1 | 0.2 (≈ 0.0713 µg/mL) | 0.4 (≈ 0.143 µg/mL)
COc1ccc(/C=C/C(=O)NNC(=O)c2ccncc2)cc1 | 16 (≈ 4.76 µg/mL) | 320 (≈ 95.1 µg/mL)
O=C(O)c1cn(C2CC2)c2cc(N3CCNCC3)c(F)cc2c1=O [CIPROFLOXACIN] | 5 (≈ 1.66 µg/mL) | 5 (≈ 1.66 µg/mL)
NNC(=O)c1ccncc1 [ISONIAZID] | 18 (≈ 2.47 µg/mL) | 729 (≈ 100 µg/mL)
